The source of these data is ChEMBL document CHEMBL1149189, “In vitro antimalarial activity of a series of cationic 2,2'-bipyridyl- and 1,10-phenanthrolineplatinum(II) benzoylthiourea complexes” (J Med Chem, 2004).

Each structure is given as a SMILES string. Structures can show the parent of a compound that is named as a salt.

The subject of one experiment is Ferriprotoporphyrin IX.
Settings: not given
`O=[N+]([O-])c1cc2cccnc2c2ncccc12`: the Log K is 2.88.
As to `Cc1ccnc2c1ccc1cccnc12`, the Log K came to 3.22.
On the same count and under the same terms, for `Clc1cc2cccnc2c2ncccc12` the value was 3.01.
For the compound `Cc1cc2cccnc2c2ncccc12`, the Log K came to 2.93.
`Cc1cnc2c(ccc3c(C)c(C)cnc32)c1C` yielded a Log K of 3.32.
Same read-out and setting: the value for `CCN(CC)CCN(CCN(CC)CC)C(=S)NC(=O)c1ccccc1` was 1.93.

Another experiment relates to Ferriprotoporphyrin IX.
Settings: not given
This is another data set of the same source.
As for `c1ccc(-c2ccccn2)nc1`, the “Log K” value was “No association”.
`O=C(NC(=S)N(CCO)CCO)c1ccccc1`: the “Log K” value is “No association”.
Same read-out and setting: for `Cc1ccnc(-c2cc(C)ccn2)c1` the value was “No association”.

The test system of the next experiment is CHO. Nature of the experiment: In vitro cytotoxicity against CHO cells was determined using MTT colorimetric assay. Format: functional, cell-based. The note with it: Cricetulus griseus. Summed up: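 Chinese hamster ovary cells; MTT colorimetric read-out. Compounds dissolved as 2 mg/mL stocks in water, then diluted in medium as six serial 10-fold dilutions, final 100 µg/mL to 1 ng/mL. Emetine dihydrochloride as positive control. IC50 from nonlinear dose–response curve fitting; mean ± standard deviation of two independent experiments, each in triplicate.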
One may read the IC50 as the concentration needed to halve the response being measured. Higher therefore signals weaker potency in that assay. Regarding `CC[C@H]1CN2CCc3cc(OC)c(OC)cc3[C@@H]2C[C@@H]1C[C@H]1NCCc2cc(OC)c(OC)cc21` [EMETINE HYDROCHLORIDE], the IC50 amounted to 139 nM.
